# Source: PubChem (several laboratories)
# Sampled rows, rich in hits. Any-hit rate of the full collection: about 12%.
# RAM inhibit: inhibitors of the yeast RAM network, primary screen, dse1pr::URA3 reporter, 5-FOA selection; inhibition, % at 50 µM; AID 868, 2007; hit rate 1.8% among 190,000; S. cerevisiae dse1pr::URA3 reporter, 5-FOA growth OD615, 2 d; analog-sensitive cbk1-as2 kinase mutant strain;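 active means inhibition above a set limit, 3 SD over mean compound inhibition, cut at about 8.4% in these data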;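 further: inhibition rescues growth on 5-FOA so higher OD means more RAM inhibition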
# L major viab: Leishmania major promastigote growth inhibition, primary screen | inhibition, % at 10 µM | AID 1063, 2008 | Leishmania major promastigotes, resazurin fluorescence viability | hit rate 9% among 200,000; in the data active means inhibition above about 50%;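 further: promastigotes grown with compound for 44 hours at 28 °C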
# WT yeast gro inh: growth inhibition of WT strain, primary screen, mitochondrial fusion inhibitor project, WT and mutant strains, chemical genetic. mitochondrial fusion phenotypic screen. inhibition, % at 10 µM. hit rate 2.1% among 190,000. AID 1362, 2008; in the data active means inhibition above about 58%; tested in S. cerevisiae
# ABCG2 inh: ABCG2 efflux pump inhibitors, primary screen, multiplex with ABCB1, IgMXP3 cells, flow cytometry. Broad substrate specificity ATP-binding cassette transporter ABCG2 (Homo sapiens), Q9UNQ0. JC-1 efflux. inhibition, % at 6.6 µM. hit rate 0.1% among 190,000. AID 1325, 2008;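 active means inhibition above 80%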
# Target sequence (Q9UNQ0 whole entry, looked up): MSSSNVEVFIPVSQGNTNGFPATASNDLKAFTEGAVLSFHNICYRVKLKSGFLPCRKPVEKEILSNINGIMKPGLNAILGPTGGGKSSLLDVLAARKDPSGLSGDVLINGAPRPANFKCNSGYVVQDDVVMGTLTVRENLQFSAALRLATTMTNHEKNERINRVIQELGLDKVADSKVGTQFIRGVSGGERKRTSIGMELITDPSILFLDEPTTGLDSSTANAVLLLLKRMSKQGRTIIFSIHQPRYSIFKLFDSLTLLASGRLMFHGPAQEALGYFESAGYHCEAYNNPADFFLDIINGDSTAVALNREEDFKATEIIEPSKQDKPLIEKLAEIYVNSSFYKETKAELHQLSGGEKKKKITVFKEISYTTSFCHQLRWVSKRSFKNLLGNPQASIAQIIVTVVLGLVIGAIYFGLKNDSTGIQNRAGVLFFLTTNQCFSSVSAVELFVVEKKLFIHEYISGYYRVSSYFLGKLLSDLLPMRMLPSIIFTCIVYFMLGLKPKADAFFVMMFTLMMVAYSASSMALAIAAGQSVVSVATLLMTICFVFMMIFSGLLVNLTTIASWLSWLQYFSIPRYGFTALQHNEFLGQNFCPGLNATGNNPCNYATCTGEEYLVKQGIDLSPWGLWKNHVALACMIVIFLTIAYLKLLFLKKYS
#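 Test system: IgMXP3 (ABCG2) plus far-red-tagged CCRF-Adr (ABCB1) cells. Reagent: JC-1 dye as substrate. Timing: 10 min exposure at 25 °C with rotation, no wash. Measured by: flow cytometric JC-1 green MFI at 530 nm. Read-out: percent efflux inhibition, scaled nicardipine 100% to DMSO 0%. Control set: nicardipine and DMSO wells.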
# ABCB1 inh: ABCB1 efflux pump inhibitors, primary screen, cell-based, multiplex, flow cytometry, ABCG2 counter-screen; CCRF-Adr cells, JC-1 efflux; inhibition, % at 6.6 µM; hit rate 0.067% among 190,000; in the data active means inhibition above about 40%;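 further: higher value means more JC-1 retained so stronger ABCB1 efflux block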
# A number is an active result; - = inactive; . = no result given.
SMILES,RAM inhibit,L major viab,WT yeast gro inh,ABCG2 inh,ABCB1 inh
CN(C)S(=O)(=O)N1CCN(C(=O)c2cccs2)CC1,-,-,-,-,-
Cc1ccccc1Nc1cc(C)c2c(O)cccc2n1,-,75.0,58.5,-,-
CC1CCN(c2cc(N3CCC(C)CC3)c([N+](=O)[O-])cc2/C=C(\C#N)c2nn(-c3ccccc3)c(N)c2C#N)CC1,-,-,-,-,-
Cc1ccn(S(=O)(=O)c2ccc(C(C)(C)C)cc2)n1,-,71.2,-,-,-
CCOC(=O)CSc1c(-c2cccs2)[nH]c2ccccc12,-,-,64.1,-,-
CN(C)CCCN(C(=O)COc1ccc(Cl)cc1)c1nc2ccc(F)cc2s1,-,-,60.7,-,-
CN1/C(=C\C(=O)Nc2cccc(Cl)c2)C(C)(C)c2ccccc21,-,-,78,-,-
CCOP(=O)(OCC)c1nc(-c2ccc(C)cc2)oc1NCc1ccccc1,-,79,-,-,-
Cc1cc(C)nc(SCc2ccc(C(=O)N/N=C/c3cccc(O)c3O)cc2)n1,-,98,-,-,-
COc1ccc(C2C(C#N)=C(N)OC3=C2C(=O)CC(C)(C)C3)cc1 (stereo not drawn),-,-,-,-,-
CCCCOc1ccc([N+](=O)[O-])cc1C(=O)O,-,-,-,-,-
Cn1c(=O)c(Nc2ccc(O)cc2)c2c3c(cccc31)C(=O)c1ccccc1-2,-,-,-,-,-
Cc1ccsc1-c1nc(CN2C[C@@H](C)O[C@@H](C)C2)c(C)o1,-,-,-,-,-
N#Cc1c(-c2ccccc2)c(-c2ccccc2)n(Cc2ccco2)c1NC(=O)c1cccs1,-,62,-,-,-
COc1ccccc1NC(=O)C1=C(C)Nc2nc(-c3ccc(N(C)C)cc3)nn2C1c1ccncc1 (stereo not drawn),-,-,-,-,-
COc1ccc(OC)c(/C=N/NC(=O)c2ccc(N(C)S(=O)(=O)c3ccccc3)cc2)c1,-,99,-,-,-
Cc1cccc(NCc2cc(Cl)ccc2O)n1,-,-,-,-,-
Cc1ccc(C(=O)Nc2ccc(NC(=O)c3cccs3)cc2)cc1[N+](=O)[O-],-,-,-,-,-
Cc1cccc(N2CCN(C(=O)CCCn3c(=S)[nH]c4cc5c(cc4c3=O)OCO5)CC2)c1C,-,64,-,-,-
CS(=O)(=O)N(CC(=O)Nc1ccc2c(c1)OCCO2)Cc1ccc(Cl)cc1,-,95.6,-,-,-
Cc1ccc(CC2(O)CC(C)N(C)CC2C)c(C)c1 (stereo not drawn),-,69.4,-,-,-
O=C(CCN1C(=O)C2CCCCC2C1=O)Nc1ccc(F)c(F)c1F (stereo not drawn),-,-,-,-,-
FC(F)(F)c1ccccc1NC(=S)NC1CCN(Cc2ccccc2)CC1,-,76,-,-,-
COC(=O)c1ccccc1Oc1nc(Cl)cc(OC)n1,-,-,-,-,-
O=S(=O)(c1ccc(Cl)cc1)c1cnc(-c2cccnc2)nc1-c1ccccc1,-,-,-,-,-
SMILES,RAM inhibit,L major viab,WT yeast gro inh,ABCG2 inh,ABCB1 inh
Cc1cc(/C=N/n2cnnc2)c(C)n1-c1ccc(OCc2ccccc2F)cc1,-,77.2,-,-,-
O=C1C2C3C=CC(C3=C(c3ccccc3)c3ccccc3)C2C(=O)N1CCO (stereo not drawn),-,97.6,-,-,-
FC(F)(F)c1cccc(N2CCN(CC3CC=CCC3)CC2)c1 (stereo not drawn),-,93.1,-,-,-
O=[N+]([O-])c1ccc(OC/C=C2\Oc3ccc([N+](=O)[O-])cc3C2N2CCOCC2)cc1 (stereo not drawn),-,-,-,-,-
CC(SCc1ccccc1)C(=O)N/N=C/c1cc2c(cc1Br)OCO2 (stereo not drawn),-,-,-,-,-
CC(Cc1cccnc1)NC(=O)c1ccccc1OC1CCN(S(C)(=O)=O)CC1 (stereo not drawn),-,-,-,-,-
Nc1ccc(Cc2ccc(N)c(O)c2)cc1O,-,99,-,-,-
CCOC(=O)c1cccc(COC(=O)c2cccc(-c3nnc(-c4ccccc4)o3)c2)c1,8.9,-,-,-,-
Cc1cc(C)c(OCCCCN2CCC(C)CC2)c(Br)c1,-,98,-,-,-
Cc1ccc(NC(=S)N/N=C/c2c(C)nn(-c3ccccc3)c2N2CCCC2)cc1,-,-,-,-,-
Cc1ccc(NC(=S)N2CCCC(CO)C2)c(C)c1 (stereo not drawn),-,-,-,-,-
COc1cccc(OC)c1C(=O)OCC(=O)NC(=O)NCc1ccccc1,-,-,-,-,-
Cc1cc(Cl)c(OCCOCCN2CCC(C)CC2)c(Br)c1,-,99,-,-,-
COc1ccc2cc(C(N)=O)/c(=N/NC(=O)c3ccco3)oc2c1,-,-,-,-,-
COc1ccc(CCNC2CC(C)N(C)CC2C)cc1OC (stereo not drawn),-,69,-,-,-
COc1ccccc1C(=O)NNC(=S)NC(=O)c1sc2ccccc2c1Cl,-,54,-,-,-
Cc1ccc(-c2ccc(/C=N\NC(=O)c3cc4c(ccc5ccccc54)o3)o2)cc1[N+](=O)[O-],-,-,-,-,-
COc1cc(/C=C/C(=O)Nc2cc(C(F)(F)F)ccc2Cl)cc(OC)c1OC,-,66.8,-,-,-
CCOC(=O)CP(=O)(c1ccccc1)c1ccccc1,-,-,-,-,-
CCCN(CC1CC1)C(=O)COC(=O)c1[nH]c(C)c(C(=O)OCC)c1C,-,80,-,-,-
Cc1cc(/C=N/n2cnnc2)c(C)n1-c1ccc(OCc2ccc(Cl)cc2)cc1,-,97.8,65.8,-,-
S=C(NCc1ccccc1)N1CCn2cccc2C1c1cccnc1 (stereo not drawn),-,91,-,-,-
CCCCc1ccc(NC(=S)Nc2ccc(Nc3ccc(OC)cc3)cc2)cc1,-,59.8,-,-,-
COc1ccccc1CNC(=O)C1CCCN1S(=O)(=O)c1cccc2cccnc12 (stereo not drawn),-,-,-,-,-
CCOc1ccc(-n2c(N)c(-c3nc4ccccc4n3C)c3nc4ccccc4nc32)cc1,-,-,-,-,-
SMILES,RAM inhibit,L major viab,WT yeast gro inh,ABCG2 inh,ABCB1 inh
COc1cc(/C=N/NC(=O)CCc2ccccc2)ccc1O,-,-,70.2,-,-
CCOC(=O)c1c(/N=C/C2=C(O)CC(C)(C)CC2=O)sc(C(C)=O)c1C,-,-,-,-,-
O=[N+]([O-])c1ccc(COc2ccc(-c3[nH]ncc3-c3ccc(Cl)cc3)c(O)c2)cc1,-,73,94,-,-
CCCCCCOc1ccc(/C(N)=N/O)cc1,-,86.5,-,-,-
O=C(CN1C(=O)CCC1=O)Nc1nc(-c2ccc(Oc3ccccc3)cc2)cs1,-,-,-,-,-
Cn1c(C(C)(O)C(O)c2ccccc2)nc2ccccc21 (stereo not drawn),-,-,-,-,-
CC1=NNC(=O)/C1=C\c1cn(-c2ccccc2)nc1-c1cccs1,-,100.5,-,-,-
COc1ccc(C(=O)N/N=C/c2ccc(OC)c(OS(=O)(=O)c3ccccc3)c2)cc1,-,91,-,-,-
CNCCCOc1cc(C)cc(C)c1C,-,-,-,-,-
COc1ccc2c(c1)c1ccccc1n2C,-,-,-,-,-
COc1ccc(/C=C2\SC(=O)N(CCNC(=O)Cn3cnnn3)C2=O)cc1,-,55.8,-,-,-
O=C(Nc1cccc(S(=O)(=O)NC2=NCCC2)c1)C1CC(=O)N(c2ccc3c(c2)OCCO3)C1 (stereo not drawn),-,-,-,-,-
